Reference: paper PMC7253076 (Cell chemical biology, 2019)

Columns and labels:
[1] = test system: human stem-cell-derived motor neurons carrying the ALS-causing SOD1^A4V mutation; assay: Motor neuron CPA survival assay, SOD1^A4V ALS motor neurons; settings: for maximum efficacy compared with compound 1 / neuroprotection in CPA survival assay / concentrations that completely blocked the effects of CPA treatment: CPA-treated SOD1^A4V motor neurons; for EC50: Homo sapiens, Neuron, 72 h, read-out: EC50 in motor neuron survival assay
JNK pathway = assay: Western blots of JNK pathway in CPA-treated motor neurons; assay type: cell-based, mouse; settings: western blot, Fig. S2
How it was run: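 Day-6 embryoid bodies from mouse ES cells (HB9::GFP reporter, human SOD1 transgene; RA 1 μM + SAG 0.5 μM) were given CPA 10 μM plus test compound 0.5 μM for 4 h, then lysed in HEPES/Triton/SDS buffer. Immunoblots used phospho-JNK (Thr183/Tyr185), phospho-c-Jun (Ser63), phospho-MKK4 (Ser257), total proteins and cleaved caspase 3 at 1:1000, with GAPDH at 1:3000. Signals normalised to GAPDH, phospho to total, and expressed as % of CPA; n = 2 differentiations; unpaired two-tailed t-tests.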

[2] = test system: mouse stem cell-derived motor neurons; settings: CPA-treated; ref Thams et al., 2019; cited from earlier work
[3] = test system: motor neurons differentiated from human induced pluripotent stem cells derived from a healthy patient; assay: Motor neuron CPA survival assay, healthy-patient iPSC-derived motor neurons; assay type: cell-based; settings: for rescue of CPA toxicity / neuroprotection: CPA-treated healthy human motor neurons, 72 h; for concentrations toxic to motor neurons in the absence of CPA: without CPA

With `CN1CCN(Cc2ccc(-c3cnc4[nH]cc(-c5cccc6[nH]ncc56)c4c3)cc2)CC1` [7aa, 4-(5-(4-((4-Methylpiperazin-1-yl)methyl)phenyl)-1H-pyrrolo[2,3-b]pyridin-3-yl)-1H-indazole] the “maximum efficacy compared with compound 1” value [1] was “greater maximum efficacy than compound 1” and the EC50 [1] was less than 220 nM.

For `CN1CCN(Cc2ccc(-c3cnc4[nH]cc(-c5ccccc5)c4c3)cc2)CC1` [7ac, 5-(4-((4-Methylpiperazin-1-yl)methyl)phenyl)-3-phenyl-1H-pyrrolo[2,3-b]pyridine], the “maximum efficacy compared with compound 1” value [1] was “greater maximum efficacy than compound 1”.

For `CNC(=O)Nc1cccc(-c2c[nH]c3ncc(-c4ccc(CN5CCN(C)CC5)cc4)cc23)c1` [7ak, 1-Methyl-3-(3-(5-(4-((4-methylpiperazin-1-yl)methyl)phenyl)-1H-pyrrolo[2,3-b]pyridin-3-yl)phenyl)urea], the “maximum efficacy compared with compound 1” value [1] was “greater maximum efficacy than compound 1”.

For `COC(=O)Nc1cccc(-c2c[nH]c3ncc(-c4ccc(CN5CCN(C)CC5)cc4)cc23)c1` [7al, Methyl (3-(5-(4-((4-methylpiperazin-1-yl)methyl)phenyl)-1H-pyrrolo[2,3-b]pyridin-3-yl)phenyl)carbamate], the “maximum efficacy compared with compound 1” value [1] was “greater maximum efficacy than compound 1”.

For `CNC(=O)Nc1ccc(-c2c[nH]c3ncc(-c4ccc(CN5CCN(C)CC5)cc4)cc23)cc1` [7am, 1-Methyl-3-(4-(5-(4-((4-methylpiperazin-1-yl)methyl)phenyl)-1H-pyrrolo[2,3-b]pyridin-3-yl)phenyl)urea], the “maximum efficacy compared with compound 1” value [1] was “greater maximum efficacy than compound 1”.

With `CN1CCN(Cc2ccc(-c3cnc4[nH]cc(-c5cccc(NC(=O)NCc6ccco6)c5)c4c3)cc2)CC1` [7ay, 1-(Furan-2-ylmethyl)-3-(3-(5-(4-((4-methylpiperazin-1-yl)methyl)phenyl)-1H-pyrrolo[2,3-b]pyridin-3-yl)phenyl)urea] the “neuroprotection in CPA survival assay” value [1] was “completely ineffective”.

In the case of `CN1CCN(Cc2ccc(-c3cnc4[nH]cc(-c5cccc6c5oc5ccccc56)c4c3)cc2)CC1` [7c, 3-(Dibenzo[b,d]furan-4-yl)-5-(4-((4-methylpiperazin-1-yl)methyl)phenyl)-1H-pyrrolo[2,3-b]pyridine], the “neuroprotection in CPA survival assay” value [1] is reported as “completely ineffective”.

In the case of `CN1CCN(Cc2ccc(-c3cnc4[nH]cc(-c5ccc(N)cc5)c4c3)cc2)CC1` [7e, 4-(5-(4-((4-Methylpiperazin-1-yl)methyl)phenyl)-1H-pyrrolo[2,3-b]pyridin-3-yl)aniline], the “maximum efficacy compared with compound 1” value [1] is reported as “greater maximum efficacy than compound 1”.

With `CN1CCN(Cc2ccc(-c3cnc4[nH]cc(-c5cccc(N)c5)c4c3)cc2)CC1` [7h, 3-(5-(4-((4-Methylpiperazin-1-yl)methyl)phenyl)-1H-pyrrolo[2,3-b]pyridin-3-yl)aniline] the “maximum efficacy compared with compound 1” value [1] was “greater maximum efficacy than compound 1” and the EC50 [1] was less than 220 nM.

In the case of `Cc1cc(-c2c[nH]c3ncc(-c4ccc(CN5CCN(C)CC5)cc4)cc23)cnc1N` [7l, 3-Methyl-5-(5-(4-((4-methylpiperazin-1-yl)methyl)phenyl)-1H-pyrrolo[2,3-b]pyridin-3-yl)pyridin-2-amine], the “maximum efficacy compared with compound 1” value [1] is reported as “greater maximum efficacy than compound 1” and the EC50 [1] is reported as less than 220 nM.

In the case of `CN1CCN(Cc2ccc(-c3cnc4[nH]cc(-c5ccc(N)nc5)c4c3)cc2)CC1` [7m, 5-(5-(4-((4-Methylpiperazin-1-yl)methyl)phenyl)-1H-pyrrolo[2,3-b]pyridin-3-yl)pyridin-2-amine], the EC50 [1] is reported as less than 220 nM.

For `CN1CCN(Cc2ccc(-c3cnc4[nH]cc(-c5cccc([N+](=O)[O-])c5)c4c3)cc2)CC1` [7p, 5-(4-((4-Methylpiperazin-1-yl)methyl)phenyl)-3-(3-nitrophenyl)-1H-pyrrolo[2,3-b]pyridine], the “maximum efficacy compared with compound 1” value [1] was “greater maximum efficacy than compound 1”.

In the case of `CN1CCN(Cc2ccc(-c3cnc4[nH]cc(-c5ccc6[nH]ncc6c5)c4c3)cc2)CC1` [7v, 5-(5-(4-((4-Methylpiperazin-1-yl)methyl)phenyl)-1H-pyrrolo[2,3-b]pyridin-3-yl)-1H-indazole], the “maximum efficacy compared with compound 1” value [1] is reported as “greater maximum efficacy than compound 1” and the EC50 [1] is reported as less than 220 nM.

For `CN1CCN(Cc2ccc(-c3cnc4[nH]cc(-c5cccc(F)c5)c4c3)cc2)CC1` [7y, 3-(3-Fluorophenyl)-5-(4-((4-methylpiperazin-1-yl)methyl)phenyl)-1H-pyrrolo[2,3-b]pyridine], the “maximum efficacy compared with compound 1” value [1] was “greater maximum efficacy than compound 1”.

With `CN1CC2CCC(C1)N2Cc1ccc(-c2cnc3[nH]cc(-c4cccc(Cl)c4)c3c2)cc1` [12f, 3-(3-Chlorophenyl)-5-(4-((3-methyl-3,8-diazabicyclo[3.2.1]octan-8-yl)methyl)phenyl)-1H-pyrrolo[2,3-b]pyridine] the EC50 [1] was 110 nM and the “concentrations at which compound was toxic” value ([1]; motor neuron survival assay) was “above 0.3 μM”.

With `OCCN1CCN(Cc2ccc(-c3cnc4[nH]cc(-c5cccc(F)c5)c4c3)cc2)CC1` [12h, 2-(4-(4-(3-(3-Fluorophenyl)-1H-pyrrolo[2,3-b]pyridin-5-yl)benzyl)piperazin-1-yl)ethan-1-ol] the “inhibition of JNK pathway components” value (JNK pathway) was “effectively inhibit the same JNK pathway components as compound 1” and the “concentrations that completely blocked the effects of CPA treatment” value [1] was less than 0.3 µM.

With `O[C@@H]1CCN(Cc2ccc(-c3cnc4[nH]cc(-c5cccc(F)c5)c4c3)cc2)C1` [12i, (R)-1-(4-(3-(3-Fluorophenyl)-1H-pyrrolo[2,3-b]pyridin-5-yl)benzyl)pyrrolidin-3-ol] the “inhibition of JNK pathway components” value (JNK pathway) was “effectively inhibit the same JNK pathway components as compound 1” and the “concentrations that completely blocked the effects of CPA treatment” value [1] was less than 0.3 µM.

In the case of `O[C@@H]1CCN(Cc2ccc(-c3cnc4[nH]cc(-c5cccc(Cl)c5)c4c3)cc2)C1` [12l, (R)-1-(4-(3-(3-Chlorophenyl)-1H-pyrrolo[2,3-b]pyridin-5-yl)benzyl)pyrrolidin-3-ol], the “inhibition of JNK pathway components” value (JNK pathway) is reported as “effectively inhibit the same JNK pathway components as compound 1” and the “concentrations that completely blocked the effects of CPA treatment” value [1] is reported as less than 0.3 µM.

For `Cn1c2ccccc2c2c3c(c4c5ccccc5n(CCC#N)c4c21)CNC3=O` [Gö6976], the “protection of motor neurons from ER stress” value (“protection of motor neurons” for short) [2] is listed as “protect motor neurons from ER stress”.

For `Cc1nc(Nc2cnn(C3CCNCC3)c2)nc2c1N(C)C(=O)c1cc3ccccc3cc1N2C` [HTH 01–015], the “rescue of CPA toxicity / neuroprotection” value [3] was “did not rescue CPA toxicity” and the “concentrations toxic to motor neurons in the absence of CPA” value [3] was “above 2 μM”.

For `COC(=O)[C@@]1(O)C[C@H]2O[C@]1(C)n1c3ccccc3c3c4c(c5c6ccccc6n2c5c31)C(=O)NC4` [K252a], the “protection of motor neurons” value [2] is given as “protect motor neurons from ER stress”.

With `Nc1ccc(-c2cnc(N)c(-c3ccc(Cl)cc3)c2)cn1` [PF-6260933] the “rescue of CPA toxicity / neuroprotection” value [3] was “neuroprotective”.

For `CCC(=O)Nc1cccc(Oc2nc(Nc3ccc(N4CCN(C)CC4)cc3OC)ncc2Cl)c1` [WZ4003], the “rescue of CPA toxicity / neuroprotection” value [3] was “did not rescue CPA toxicity” and the “concentrations toxic to motor neurons in the absence of CPA” value [3] was “above 2 μM”.

For `O=C1Cc2c([nH]c3ccc([N+](=O)[O-])cc23)-c2ccccc2N1` [alsterpaullone], the “rescue of CPA toxicity / neuroprotection” value [3] was “more potent than kenpaullone”.

For `O=C1Cc2c([nH]c3ccc(Br)cc23)-c2ccccc2N1` [kenpaullone], the “protection of motor neurons” value [2] is given as “protect motor neurons from ER stress”.
